In article PMC3055594 (Glycobiology, 2010):
Like-named read-outs stand apart in the source and are kept apart here.

Tests used:
Mt-PrsA [1] = target: T1, Mt-PrsA (Mycobacterium tuberculosis, UniProt P9WKE3); experiment: Intrinsic tryptophan fluorescence; format: binding
T1 sequence (P9WKE3 1-326): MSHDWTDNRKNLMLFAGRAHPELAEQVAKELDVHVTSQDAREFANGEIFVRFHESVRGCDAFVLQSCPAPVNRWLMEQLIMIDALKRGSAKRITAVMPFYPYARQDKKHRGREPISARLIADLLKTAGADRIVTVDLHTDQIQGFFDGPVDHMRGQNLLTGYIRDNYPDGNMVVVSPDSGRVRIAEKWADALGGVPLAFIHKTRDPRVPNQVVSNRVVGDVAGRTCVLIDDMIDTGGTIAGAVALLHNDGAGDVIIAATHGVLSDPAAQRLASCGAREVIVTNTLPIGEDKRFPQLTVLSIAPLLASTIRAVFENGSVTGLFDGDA
Summary of the method: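 Excitation was at 292 nm; emission spectra were taken at 300–400 nm 5 min after each ligand aliquot. ΔFemission at 335 nm was plotted against [L] and fitted for Kd and Hill n. R5P was titrated with or without 5 mM AMPPNP, and AMPPNP with or without 5 mM R5P.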

Mt-PrsA [2] = target: T1, Mt-PrsA; experiment: Continuous enzyme-coupled spectrophotometric assay of Mt-PrsA; format: biochemical
Mt-PrsA [3] = target: T1, Mt-PrsA; format: biochemical; settings: 2 mM final concentration, 37°C
[4] = tested on: arabinofuranosyltransferases EmbA, EmbB, EmbC and AftB; format: biochemical, Mycobacterium smegmatis; settings: EMB 100 µg/mL; ADP 2 mM
Mt-PrsA [5] = target: T1, Mt-PrsA; settings: 5 mM ligand
Summary of the method: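 Recombinant Mt-PrsA was purified by Ni2+-NTA with a 250 mM imidazole step to ~98% purity, then dialyzed into 50 mM KH2PO4 (pH 7.9), 300 mM NaCl, 1 mM DTT. Sedimentation velocity was run with absorbance optics using no ligand or 5 mM R5P, ATP or ADP. The read-out was the molar mass distribution c(M) against apparent molecular weight.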

[6] = read-out: Kd (ITF), ligand alone, 70 µM Mt-PrsA

Nc1ncnc2c1ncn2[C@@H]1O[C@H](COP(=O)(O)OP(=O)(O)O)[C@@H](O)[C@H]1O [ADP]
Hill coefficient (n) of binding (ITF) (Mt-PrsA [1]; ligand alone): 2 | Kd (Mt-PrsA [1]; [6]): 513 µM | Ki (Mt-PrsA [2]; read-out: Ki against increasing [ATP], saturating [R5P], Eq. (6)): 522 µM | effect on Mt-PrsA activity / p[14C]Rpp formation (Mt-PrsA [3]): strongly inhibited | effect on AraT-dependent product formation [4]: inhibition of any AraT-dependent product formation | effect on oligomeric state of Mt-PrsA, c(M) distribution (Mt-PrsA [5]): shifted toward an increase in the hexameric state

Nc1ncnc2c1ncn2C1OC(COP(=O)(O)OP(=O)(O)NP(=O)(O)O)C(O)C1O (stereo not drawn) [AMPPNP, 5'-adenylyl-β,γ-imidodiphosphate]
Hill coefficient (n) for AMPPNP in the presence of R5P (Mt-PrsA [1]; 5 mM R5P): 5 | Hill coefficient (n) of binding (ITF) (Mt-PrsA [1]; ligand alone): ~4 | Kd (Mt-PrsA [1]; [6]): 31 µM | Kd (Mt-PrsA [1]; read-out: Kd for AMPPNP in the presence of R5P, 5 mM R5P): 28.2 µM

Nc1ncnc2c1ncn2[C@@H]1O[C@H](COP(=O)(O)OP(=O)(O)OP(=O)(O)O)[C@@H](O)[C@H]1O [ATP]
Hill coefficient (n) of binding (ITF) (Mt-PrsA [1]; ligand alone): ~4 | Kd (Mt-PrsA [1]; [6]): 28.3 µM | apparent Hill coefficient (n), kinetics (Mt-PrsA [2]; increasing [ATP], saturating R5P, 50 mM Pi): 1.68 | Vmax for ATP (Mt-PrsA [2]; saturating R5P, 50 mM Pi): 601 µmol⁻¹ min⁻¹ mg⁻¹ | S0.5 for ATP (Mt-PrsA [2]; saturating R5P, 50 mM Pi, Eq. (4)): 62.65 µM | c(M) peak position (Mt-PrsA [5]): ~70,000 Da | effect on oligomeric state of Mt-PrsA, c(M) distribution (Mt-PrsA [5]): reduction in the intensity of the hexameric species

[Ca+2].[Cl-].[Cl-] [CaCl2]
effect on Mt-PrsA activity / p[14C]Rpp formation (Mt-PrsA [3]): loss of Mt-PrsA activity

CC[C@@H](CO)NCCN[C@@H](CC)CO [EMB, ethambutol]
effect on AraT-dependent product formation [4]: loss of the upper band with only the lower band remaining

O=P(O)(O)O [Pi, inorganic phosphate]
concentration required for full enzyme activation (Mt-PrsA [2]): 50 mM

O=C[C@H](O)[C@H](O)[C@H](O)COP(=O)(O)O [R5P, ribose-5-phosphate]
Kd (Mt-PrsA [1]; Kd (ITF), ligand alone, 70 µM Mt-PrsA): 24.8 µM | Kd (Mt-PrsA [1]; apparent Kd for R5P in the presence of AMPPNP, 5 mM AMPPNP): 21.4 µM | Km (Mt-PrsA [2]; read-out: Km for R5P, saturating ATP, 50 mM Pi, Eq. (2)): 8.2 µM | Vmax (increasing R5P) (Mt-PrsA [2]; saturating ATP, 50 mM Pi): 530 µmol⁻¹ min⁻¹ mg⁻¹ | effect on oligomeric state of Mt-PrsA, c(M) distribution (Mt-PrsA [5]): no apparent change in the equilibrium or oligomeric state
